The source made the active and inactive calls. The calls are words filed in the database; no cut-off is given here.
Key:
[1] = tested on: Plasmodium falciparum; experiment: Antimalarial activity against CQ, MFQ-susceptible Plasmodium falciparum D6 clone Sierra 1/UNC isolate assessed as inhibition of parasite proliferation by MSF assay; type: functional, organism-based
Procedure, shortened: (§1)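 SYBR Green I fluorescence (MSF) microtiter drug-sensitivity assay: malarial DNA content is the measure of in vitro parasite proliferation. Resistance index is the IC90 ratio of the resistant strain to D6.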

[2] = biological target: Botulinum neurotoxin type A (Clostridium botulinum) (UniProt P0DPI0); experiment: Inhibition of Clostridium botulinum recombinant BoNT/A light chain using N-terminal acetylated, C-terminal aminated SNAP-25 (187-203) as substrate at 20 uM by reverse-phase HPLC analysis
Procedure, shortened: (§2)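 Recombinant BoNT/A LC with SNAP-25 187–203 peptide substrate in 40 mM HEPES–0.05% Tween, pH 7.3, with 0.5 mg/mL BSA and 50 μM excess Zn, at 37 °C. Quenched with TFA; reverse-phase HPLC product/substrate peak areas give percent inhibition, run in duplicate.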

[3] = Selectivity index, ratio of IC50 for human HepG2 cells to IC50 for CQ-resistant, MFQ-susceptible Plasmodium falciparum W2 clone Indochina 1 isolate; type: toxicity, cell-based; details: read-out: Ratio IC50
[4] = biological target: Botulinum neurotoxin type A (Clostridium botulinum, UniProt P0DPI0); experiment: Inhibition of Clostridium botulinum recombinant BoNT/A light chain using N-terminal acetylated, C-terminal aminated SNAP-25 (187-203) as substrate by reverse-phase HPLC analysis
Procedure, shortened: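 Same HPLC LC cleavage assay (pH 7.3 HEPES/Tween, BSA, excess Zn, 37 °C). […] Ki comes from velocity versus substrate at several inhibitor levels, globally fit to a competitive model.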

[5] = biological target: Botulinum neurotoxin type A (Clostridium botulinum) (UniProt P0DPI0); experiment: Inhibition of Clostridium botulinum recombinant BoNT/A light chain using N-terminal acetylated, C-terminal aminated SNAP-25 (187-203) as substrate at 10 uM by reverse-phase HPLC analysis; procedure, shortened: as §2
[6] = Selectivity index, ratio of IC50 for human HepG2 cells to IC50 for CQ, MFQ-susceptible Plasmodium falciparum D6 clone Sierra 1/UNC isolate; type: toxicity, cell-based; details: read-out: Ratio IC50
[7] = tested on: HepG2; experiment: Cytotoxicity against human HepG2 cells assessed as cell viability after 48 hrs by MTT assay; type: cell-based; details: HepG2, 48 h
[8] = tested on: Plasmodium falciparum; experiment: Antimalarial activity against CQ-resistant, MFQ-susceptible Plasmodium falciparum W2 clone Indochina 1 isolate assessed as inhibition of parasite proliferation by MSF assay; type: functional, organism-based; procedure, shortened: as §1
[9] = Selectivity index, ratio of IC50 for human HepG2 cells to IC50 for CQ, MFQ-resistant Plasmodium falciparum TM91C235 clone Southeast asian isolate; type: toxicity, cell-based; details: read-out: Ratio IC50
[10] = tested on: Plasmodium falciparum; experiment: Antimalarial activity against CQ, MFQ-resistant Plasmodium falciparum TM91C235 clone Southeast asian isolate assessed as inhibition of parasite proliferation by MSF assay; type: functional, organism-based; procedure, shortened: as §1
[11] = tested on: PBMC; experiment: Cytotoxicity against human PBMC assessed as inhibition of cell survival after 72 hrs; type: cell-based
Procedure, shortened: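 PBMC from heparinized healthy-donor blood (Histopaque) in RPMI-1640 with 10% FCS and PHA stimulation, 200 000 cells/well, with compounds in DMSO, 72 h at 37 °C, 6% CO2.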

[12] = biological target: Botulinum neurotoxin type A (Clostridium botulinum) (UniProt P0DPI0); experiment: Inhibition of Clostridium botulinum BoNT/A-mediated SNAP-25 cleavage in chicken embryo neurons assessed as intact SNAP-25 level at […] preincubated for 45 mins followed by co-incubation with BoNT/A for 3.5 hrs by western blot analysis in presence of 5 uL of 100 nM antibiotic bafilomycin; parameters: scale not given: the % may be the effect or the level left
[13] = biological target: Botulinum neurotoxin type A (Clostridium botulinum) (UniProt P0DPI0); experiment: Inhibition of Clostridium botulinum BoNT/A-mediated SNAP-25 cleavage in chicken embryo neurons assessed as intact SNAP-25 level at […] preincubated for 45 mins followed by co-incubation with BoNT/A for 3.5 hrs by western blot analysis in presence of 25 uL of 100 nM antibiotic bafilomycin; parameters: scale not given: the % may be the effect or the level left
[14] = biological target: Botulinum neurotoxin type A (Clostridium botulinum) (UniProt P0DPI0); experiment: Inhibition of Clostridium botulinum BoNT/A-mediated SNAP-25 cleavage in chicken embryo neurons assessed as intact SNAP-25 level at […] preincubated for 45 mins followed by co-incubation with BoNT/A for 3.5 hrs by western blot analysis; parameters: scale not given: the % may be the effect or the level left
[15] = tested on: Plasmodium falciparum; experiment: Resistance index, ratio of IC90 for CQ, MFQ-resistant Plasmodium falciparum TM91C235 clone Southeast asian isolate to IC90 for CQ, MFQ-susceptible Plasmodium falciparum D6 clone Sierra 1/UNC isolate; type: functional; procedure, shortened: as §1
[16] = tested on: Plasmodium falciparum; experiment: Resistance index, ratio of IC90 for CQ-resistant, MFQ-susceptible Plasmodium falciparum W2 clone Indochina 1 isolate to IC90 for CQ, MFQ-susceptible Plasmodium falciparum D6 clone Sierra 1/UNC isolate; type: functional; procedure, shortened: as §1
[17] = tested on: Liver microsome; experiment: (§3) Half life in human liver microsomes; type: ADME; details: microsomes
[18] = tested on: Liver; experiment: (§4) Half life in mouse liver microsomes; type: ADME; details: microsomes
[19] = as §3; type: ADME; details: liver microsomes
[20] = as §4; type: ADME; details: liver microsomes

Sequence of Botulinum neurotoxin type A (P0DPI0 2-448 limits assumed): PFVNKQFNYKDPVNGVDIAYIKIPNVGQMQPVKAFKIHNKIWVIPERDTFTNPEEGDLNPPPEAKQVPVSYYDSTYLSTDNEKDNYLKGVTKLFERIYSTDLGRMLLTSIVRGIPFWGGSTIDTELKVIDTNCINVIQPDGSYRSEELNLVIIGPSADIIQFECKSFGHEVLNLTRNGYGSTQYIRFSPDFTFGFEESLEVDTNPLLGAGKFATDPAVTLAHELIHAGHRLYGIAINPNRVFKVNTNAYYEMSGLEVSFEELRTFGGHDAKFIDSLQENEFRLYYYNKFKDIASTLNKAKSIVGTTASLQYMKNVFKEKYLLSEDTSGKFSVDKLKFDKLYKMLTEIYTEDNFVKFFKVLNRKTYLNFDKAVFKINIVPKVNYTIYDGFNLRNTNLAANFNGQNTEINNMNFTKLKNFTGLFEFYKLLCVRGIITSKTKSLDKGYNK
Sequence of Botulinum neurotoxin type A (Clostridium botulinum) (P0DPI0 2-448 limits assumed): as above

| SMILES | IC50 [1] [nM] | inhibition [2] [%] | selectivity ratio [3] | Ki [4] [nM] | selectivity ratio [6] | IC50 [7] [nM] | IC50 [8] [nM] | selectivity ratio [9] | IC50 [10] [nM] | IC50 [11] [nM] | IC90 [1] [nM] | IC50 [4] [nM] | Activity [12] [%] | Activity [13] [%] | IC90 [8] [nM] | Ratio [15] | IC90 [10] [nM] | Ratio [16] | t1/2 [17] [min] | t1/2 [18] [min] | also measured |
| --- | --- | --- | --- | --- | --- | --- | --- | --- | --- | --- | --- | --- | --- | --- | --- | --- | --- | --- | --- | --- | --- |
| CC(=O)O[C@H]1C[C@H]2[C@@H]([C@H](OC(C)=O)C[C@@H]3CC(NCCCNc4ccnc5cc(Cl)ccc45)CC[C@@]32C)[C@@H]2CC[C@H]([C@H](C)CCCNCCCNc3ccnc4cc(Cl)ccc34)[C@@]12C (mixture of isomers) | 143 | 97.2 | 43 | 171 | 32 | 4680 | 108 | 24 | 195 |  |  |  |  |  |  |  |  |  |  |  | inhibition [5]: Active |
| CC(=O)O[C@H]1C[C@H]2[C@@H]([C@H](OC(C)=O)C[C@@H]3C[C@H](N)CC[C@@]32C)[C@@H]2CC[C@H]([C@H](C)CCCNCCNc3ccnc4cc(Cl)ccc34)[C@@]12C |  | 89.3 | 35 | 3220 | 39 | 5610 | 161 | 38 | 147 | 7880 | 176 | 810 | 88 | 81 | 235 | 1.25 | 220 | 1.33 |  |  | Activity [14]: 77% |
| CC(=O)O[C@H]1C[C@H]2[C@@H]([C@H](OC(C)=O)C[C@@H]3CC(=O)CC[C@@]32C)[C@@H]2CC[C@H]([C@H](C)CCCNCCCNc3ccnc4cc(Cl)ccc34)[C@@]12C | 6.12 | 72.9 | 161 |  | 182 | 1110 | 6.89 | 121 | 9.19 | 2610 | 10 | 2320 |  |  | 12.1 | 1.81 | 18.1 | 1.21 | 14 | 6 |  |
| CC(=O)O[C@H]1C[C@H]2[C@@H]([C@H](OC(C)=O)C[C@@H]3CC(NCCNc4ccnc5cc(Cl)ccc45)CC[C@@]32C)[C@@H]2CC[C@H]([C@H](C)CCCNCCNc3ccnc4cc(Cl)ccc34)[C@@]12C (stereo partly drawn) | 120 | 96.5 | 38 | 341 | 32 | 3770 | 98.2 | 30 | 124 | 302 |  |  |  |  |  |  |  |  |  |  | inhibition [5]: Active |
| CC(=O)O[C@H]1C[C@H]2[C@@H]([C@H](OC(C)=O)C[C@@H]3C[C@H](NS(C)(=O)=O)CC[C@@]32C)[C@@H]2CC[C@H]([C@H](C)CCCN(C)CCNc3ccnc4cc(Cl)ccc34)[C@@]12C | 5.35 | 33.8 | 1190 |  | 2710 | 14500 | 12.1 | 2200 | 6.59 |  | 10.2 | 25000 |  |  | 16.8 | 1.24 | 12.6 | 1.65 | 14 | 47 |  |
| CC(=O)O[C@H]1C[C@H]2[C@@H]([C@H](OC(C)=O)C[C@@H]3C[C@H](N)CC[C@@]32C)[C@@H]2CC[C@H]([C@H](C)CCCN(CCC[C@@H](C)[C@H]3CC[C@H]4[C@@H]5[C@H](OC(C)=O)C[C@@H]6C[C@H](N)CC[C@]6(C)[C@H]5C[C@H](OC(C)=O)[C@]34C)CCNc3ccnc4cc(Cl)ccc34)[C@@]12C |  | 82.2 | 21 |  | 19 | 1650 | 78 | 19 | 85.9 |  | 114 | 3050 | 96 | 93 | 105 | 1.54 | 175 | 0.92 |  |  | Activity [14]: 89% |
| CC(=O)O[C@H]1C[C@H]2[C@@H]([C@H](OC(C)=O)C[C@@H]3C[C@H](N(C)C)CC[C@@]32C)[C@@H]2CC[C@H]([C@H](C)CCCN(C)CCCNc3ccnc4cc(Cl)ccc34)[C@@]12C | 152 | 86.9 | 93 |  | 35 | 5280 | 57 | 71 | 74.6 |  |  | 1290 |  |  |  |  |  |  |  |  | half-life [19]: 60 min; half-life [20]: 60 min |
| CC(=O)O[C@H]1C[C@H]2[C@@H]([C@H](OC(C)=O)C[C@@H]3C[C@H](O)CC[C@@]32C)[C@@H]2CC[C@H]([C@H](C)CCCNCCNc3ccnc4cc(Cl)ccc34)[C@@]12C | 2.91 | 69.4 | 415 |  | 938 | 2730 |  | 407 | 6.71 | 2810 | 5.13 | 4680 |  |  | 10.7 | 2.58 | 13.3 | 2.08 | 7 | 30 |  |
| CC(=O)N[C@@H]1CC[C@@]2(C)[C@@H](C1)C[C@@H](OC(C)=O)[C@@H]1[C@@H]2C[C@H](OC(C)=O)[C@]2(C)[C@@H]([C@H](C)CCCNCCNc3ccnc4cc(Cl)ccc34)CC[C@@H]12 | 16.6 | 74 | 126 |  | 116 | 1920 |  | 126 | 15.2 |  | 31.8 | 2460 | 28 | 36 | 62.2 | 1.09 | 34.6 | 1.96 |  |  | Activity [14]: 16% |
| CC(=O)O[C@H]1C[C@H]2[C@@H]([C@H](OC(C)=O)C[C@@H]3CC(=O)CC[C@@]32C)[C@@H]2CC[C@H]([C@H](C)CCCNCCNc3ccnc4cc(Cl)ccc34)[C@@]12C | 3.38 | 67.1 | 299 |  | 571 | 1930 | 6.47 | 109 | 17.6 | 52200 | 4.56 | 5700 |  |  | 14.1 | 8.06 | 36.8 | 3.09 | 6 | 13 |  |
